Here are results for 40 compounds from ChEMBL document CHEMBL1143943, “Synthesis of naphtho[2,3-a]phenoxazinium chlorides: structure-activity relationships of these heterocycles and benzo[a]phenoxazinium chlorides as new antimicrobials” (2008).

In brackets after ≈: the same amount, converted by molar mass. Counter-ions that a name gives are not always drawn. Bounds are passed on as bounds.

One experiment relates to Saccharomyces cerevisiae. Kind of experiment: Antifungal activity against Saccharomyces cerevisiae W303-1B at 0.5*10^6 initial cell density after 48 hrs by broth microdilution assay. It is filed as functional. Put shortly:
(§1)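 Same yeast microdilution protocol (W303-1B, RPMI 1640/0.165 M MOPS pH 7.0 with required amino acids, 30 °C, DMSO stocks diluted into medium), but initial inoculum raised in 10-fold steps within 0.5 · 10³–0.5 · 10⁶ cells/mL. MIC taken visually after 48 h as lowest concentration with no detectable growth; triplicates, two independent experiments.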
Consider `CC/N=c1/cc2oc3cc(NCCCC(=O)OCC)c4ccccc4c3nc-2cc1C`, for which the MIC amounted to 30 µM (≈ 12.5 µg/mL).

`CC/N=c1/cc2oc3cc(NCCCCl)c4ccccc4c3nc-2cc1C` displayed an MIC of 15 µM (≈ 5.7 µg/mL).

Another experiment concerns Saccharomyces cerevisiae. Kind of experiment: Antifungal activity against Saccharomyces cerevisiae W303-1B at 0.5*10^5 initial cell density after 48 hrs by broth microdilution assay. It counts as functional. In outline:
as §1
Compound `CC/N=c1/cc2oc3cc(NCCCC(=O)OCC)c4ccccc4c3nc-2cc1C` returned a minimal inhibitory concentration (MIC) of 7.5 µM (≈ 3.13 µg/mL).

`CC/N=c1/cc2oc3cc(NCCCCl)c4ccccc4c3nc-2cc1C` gave an MIC of 7.5 µM (≈ 2.85 µg/mL).

Another experiment deals with Saccharomyces cerevisiae. Kind of experiment: Antifungal activity against Saccharomyces cerevisiae W303-1B at 0.5*10^4 initial cell density after 48 hrs by broth microdilution assay. It counts as functional. In outline: as §1
`CC/N=c1/cc2oc3cc(NCCCC(=O)OCC)c4ccccc4c3nc-2cc1C` showed an MIC of 7.5 µM (≈ 3.13 µg/mL).

In the case of `CC/N=c1/cc2oc3cc(NCCCCl)c4ccccc4c3nc-2cc1C`, the MIC is 7.5 µM (≈ 2.85 µg/mL).

Another experiment relates to Saccharomyces cerevisiae. Kind of experiment: Antifungal activity against Saccharomyces cerevisiae W303-1B after 48 hrs by broth microdilution assay. It is filed as functional. Put shortly: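 NCCLS M27-A broth microdilution; S. cerevisiae W303-1B ([…], ade2, his3, leu2, trp1, ura3) at 0.5 · 10³ cells/mL initial density in RPMI 1640 with 0.165 M MOPS, pH 7.0, plus required amino acids; 30 °C. DMSO stocks diluted into medium. MIC read visually at 48 h as lowest concentration giving no detectable growth; triplicates, two independent experiments.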
In turn, `CC/N=c1/cc2oc3cc(NCCC(=O)NC(C)C(=O)OC)c4ccccc4c3nc-2cc1C` (stereo unspecified) had an MIC of 30 µM (≈ 13.8 µg/mL).

In the case of `CC/N=c1/cc2oc3cc(NCCCCl)c4cc5ccccc5cc4c3nc-2cc1C`, it took 15 µM (≈ 6.45 µg/mL) to inhibit growth (MIC).

In turn, `C[N+](C)=c1ccc2nc3c(cc(NCCCO)c4ccccc43)oc-2c1` returned an MIC of 120 µM.

In turn, `CC/N=c1/cc2oc3cc(NCCC(=O)NC(C(=O)OC)C(C)C)c4ccccc4c3nc-2cc1C` (stereo unspecified) came in with an MIC of 30 µM (≈ 14.7 µg/mL).

As for `CC/N=c1/cc2oc3cc(NCCCC(=O)OCC)c4ccccc4c3nc-2cc1C`, the MIC was 7.5 µM (≈ 3.13 µg/mL).

With `CC[N+](CC)=c1ccc2nc3c(cc(NCCC(=O)OC)c4ccccc43)oc-2c1`, the lowest concentration to inhibit growth (MIC) was 15 µM.

`CC/N=c1/cc2oc3cc(NCCCO)c4ccccc4c3nc-2cc1C` came in with an MIC of 60 µM (≈ 21.7 µg/mL).

As to `CC[N+](CC)=c1ccc2nc3c(cc(NCCCO)c4ccccc43)oc-2c1`, the MIC is 120 µM.

Turning to `CC/N=c1/cc2oc3cc(NCCC(=O)OC)c4ccccc4c3nc-2cc1C`, the MIC came out at 15 µM (≈ 5.84 µg/mL).

In turn, `CC/N=c1/cc2oc3cc(NCCCC(=O)O)c4ccccc4c3nc-2cc1C` came in with a minimal inhibitory concentration (MIC) of 120 µM (≈ 46.7 µg/mL).

Consider `CC/N=c1/cc2oc3cc(NCCC(=O)OCC)c4ccccc4c3nc-2cc1C`, for which inhibition of growth (MIC) required 15 µM (≈ 6.05 µg/mL).

The compound `COC(=O)CCNc1cc2oc3cc(=[N+](C)C)ccc-3nc2c2ccccc12` came in with an MIC greater than 120 µM.

With `CC/N=c1/cc2oc3cc(NCCCCl)c4ccccc4c3nc-2cc1C`, 3.75 µM (≈ 1.42 µg/mL) was the least that counted as inhibitory (MIC).

The compound `CCOC(=O)CCNc1cc2oc3cc(=[N+](C)C)ccc-3nc2c2ccccc12` registered an MIC of 15 µM.

The compound `CC/N=c1/cc2oc3cc(N)c4ccccc4c3nc-2cc1C` yielded an MIC of 15 µM (≈ 4.55 µg/mL).

With `CCCCCC/N=c1\ccc2nc3c(cc(Nc4ccccc4)c4ccccc43)oc-2c1`, the MIC was greater than 120 µM.

`CC[N+](CC)=c1ccc2nc3c(cc(NCCC(=O)O)c4ccccc43)oc-2c1` gave an MIC of 120 µM.

In turn, `CC/N=c1/cc2oc3cc(NCCC(=O)NCC(=O)OC)c4ccccc4c3nc-2cc1C` gave a minimum inhibitory concentration (MIC) of 120 µM (≈ 53.6 µg/mL).

For `CC/N=c1/cc2oc3cc(NCCC(=O)NC(Cc4ccccc4)C(=O)OC)c4ccccc4c3nc-2cc1C` (stereo unspecified), the minimum inhibitory concentration (MIC) was found to be 15 µM (≈ 8.05 µg/mL).

`CC/N=c1/cc2oc3cc(NCCCN)c4cc5ccccc5cc4c3nc-2cc1C` yielded an MIC of 60 µM (≈ 24.6 µg/mL).

In turn, `C[N+](C)=c1ccc2nc3c(cc(NCCC(=O)O)c4ccccc43)oc-2c1` yielded an MIC greater than 120 µM.

In turn, `C[N+](C)=c1ccc2nc3c(cc(N)c4ccccc43)oc-2c1` registered an MIC greater than 120 µM.

`CC/N=c1/cc2oc3cc(N)c4cc5ccccc5cc4c3nc-2cc1C` returned a minimal inhibitory concentration (MIC) of 30 µM (≈ 10.6 µg/mL).

`CC/N=c1/cc2oc3cc(NCCN)c4ccccc4c3nc-2cc1C` displayed an MIC of 120 µM (≈ 41.6 µg/mL).

On to `CC/N=c1/cc2oc3cc(NCCCC(=O)NC(C(=O)OC)C(C)C)c4ccccc4c3nc-2cc1C` (stereo unspecified), for which it took 60 µM (≈ 30.2 µg/mL) to inhibit growth (MIC).

`CC/N=c1/cc2oc3cc(NCCNC(=O)C(NC(=O)OC(C)(C)C)C(C)C)c4ccccc4c3nc-2cc1C` (stereo unspecified) gave an MIC of 15 µM (≈ 8.19 µg/mL).

In turn, `CC/N=c1/cc2oc3cc(NCCOC(=O)C(NC(=O)OC(C)(C)C)C(C)C)c4ccccc4c3nc-2cc1C` (stereo unspecified) showed an MIC of 15 µM (≈ 8.2 µg/mL).

Compound `CC/N=c1/cc2oc3cc(Nc4ccccc4)c4ccccc4c3nc-2cc1C` displayed an MIC greater than 120 µM.

`CC/N=c1/cc2oc3cc(NCCCO)c4cc5ccccc5cc4c3nc-2cc1C` showed a minimum inhibitory concentration (MIC) of 15 µM (≈ 6.17 µg/mL).

`CC/N=c1/cc2oc3cc(NCCCC(=O)OCC)c4cc5ccccc5cc4c3nc-2cc1C` had an MIC of 15 µM (≈ 7.01 µg/mL).

`CC/N=c1/cc2oc3cc(NCCO)c4ccccc4c3nc-2cc1C` yielded an MIC of 30 µM (≈ 10.4 µg/mL).

Consider `CC/N=c1/cc2oc3cc(NCCCN)c4ccccc4c3nc-2cc1C`, for which the MIC is 30 µM (≈ 10.8 µg/mL).

`CC/N=c1/cc2oc3cc(NCCCOC(=O)C(NC(=O)OC(C)(C)C)C(C)C)c4ccccc4c3nc-2cc1C` (stereo unspecified): the MIC is greater than 120 µM.

With `CC/N=c1/cc2oc3cc(NCCC(=O)NC(CCC(=O)OC)C(=O)OC)c4ccccc4c3nc-2cc1C` (stereo unspecified), the MIC was determined as 120 µM (≈ 63.9 µg/mL).

Take `CC/N=c1/cc2oc3cc(NCCC(=O)O)c4ccccc4c3nc-2cc1C`: the MIC turned out to be 15 µM (≈ 5.63 µg/mL).

Compound `CC/N=c1/cc2oc3cc(NC(=O)C(NC(=O)OC(C)(C)C)C(C)C)c4ccccc4c3nc-2cc1C` (stereo unspecified) returned an MIC of 60 µM (≈ 30.2 µg/mL).

Consider `C[N+](C)=c1ccc2nc3c(cc(Nc4ccccc4)c4ccccc43)oc-2c1`, for which the MIC is greater than 120 µM.

Take `CCCNc1cc2oc3c/c(=N/CC)c(C)cc-3nc2c2cc3ccccc3cc12`: the MIC amounted to 15 µM (≈ 5.93 µg/mL).

Turning to `CC/N=c1/cc2oc3cc(NCCC(=O)NCCCCC(NC(C)=O)C(=O)OC)c4ccccc4c3nc-2cc1C` (stereo unspecified), the MIC was 120 µM (≈ 67.2 µg/mL).

Regarding `CC[N+](CC)=c1ccc2nc3c(cc(N)c4ccccc43)oc-2c1` [NILE BLUE HYDROCHLORIDE], the MIC was found to be 60 µM.
